The test system of experiment [1] is A549. Briefly: Cell cycle arrest in human A549 cells assessed as accumulation at S phase at 0.1 uM after 24 hrs by propidium iodide staining based flow cytometry (reference value: 32.37 +/- 1.23%). In kind it is functional. (In general: A flow cytometer gives signals particle by particle.)
Experiment [2] concerns A549. Briefly: Cell cycle arrest in human A549 cells assessed as accumulation at G0/G1 phase at 0.1 uM after 24 hrs by propidium iodide staining based flow cytometry (reference value: 46.39 +/- 1.75%). In kind it is functional.
The subject of experiment [3] is A549. Put plainly: Cell cycle arrest in human A549 cells assessed as accumulation at G2/M phase at 0.1 uM after 24 hrs by propidium iodide staining based flow cytometry (reference value: 20.95 +/- 0.8%). In kind it is functional.
In experiment [4] the test system is A549. Briefly: Antiproliferative activity against human A549 cells after 72 hrs by MTS assay. The settings on record: A549, 72 h. In kind it is functional, cell-based. In outline: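 MTS read-out (CellTiter 96 AQueous One) of proliferation in A549 or HCT-116 cells grown in DMEM with 10% FBS at 37 °C, 5% CO2. Taxol-resistant A549 cells were exposed for 72 h. Compounds were screened at 30 μM versus vehicle, with ≥50% inhibition counted active. Actives were then tested over a concentration range for IC50. Triplicate wells, three independent experiments, mean ± SD.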
(In general: Tetrazolium assays rely on reduction of a dye to a coloured formazan, in cell work by metabolically active cells.)

For experiment [5], the species on record is Sus scrofa. Put plainly: Inhibition of porcine tubulin polymerization at 10 uM after 60 mins by spectrometric method. In outline: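 Purified tubulin was incubated at 37 °C with compound at 5, 10 or 20 μM, with DMSO as vehicle. Polymerization was followed as the rise in absorbance at 340 nm over 60 min. Taxol (10 μM) and nocodazole (10 μM) served as controls. Three independent experiments were run.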

The subject of experiment [6] is A549. Put plainly: Activation of spindle assembly checkpoint in human A549 cells assessed as mitotic index by measuring cells positive for histone H3 phosphorylation at Ser10 residue at 340 nM after 4 hrs by FITC staining based immunofluorescence assay (reference value: 3.3 +/- 0.17). In kind it is functional.
Experiment [7] deals with A549. Briefly: Activation of spindle assembly checkpoint in human A549 cells assessed as mitotic index by measuring cells positive for histone H3 phosphorylation at Ser10 residue at 340 nM after 8 hrs by FITC staining based immunofluorescence assay (reference value: 3.17 +/- 0.15). It is filed as functional.
Experiment [8] relates to A549. Briefly: Activation of spindle assembly checkpoint in human A549 cells assessed as mitotic index by measuring cells positive for histone H3 phosphorylation at Ser10 residue at 340 nM after 16 hrs by FITC staining based immunofluorescence assay (reference value: 3.23 +/- 0.15). In kind it is functional.
For experiment [9], the system named is A549. Put plainly: Activation of spindle assembly checkpoint in human A549 cells assessed as mitotic index by measuring cells positive for histone H3 phosphorylation at Ser10 residue at 340 nM after 2 hrs by FITC staining based immunofluorescence assay (reference value: 2.67 +/- 0.21). In kind it is functional.

Each structure is given as a SMILES string. Calls of active or inactive are those of the source. No cut-off for these calls is given here.

With `CC(=O)O[C@H]1C(=O)[C@@]2(C)[C@H]([C@H](OC(=O)c3ccccc3)[C@]3(O)C[C@H](OC(=O)[C@H](O)[C@@H](NC(=O)c4ccccc4)c4ccccc4)C(C)=C1C3(C)C)[C@]1(OC(C)=O)CO[C@@H]1C[C@@H]2O` [PACLITAXEL], the Activity is recorded as 24.56% in experiment [1], 5.86% in experiment [2] and 74.17% in experiment [3]. The half-inhibitory concentration (IC50) in experiment [4] was greater than 30 µM.
For the compound `COC(=O)Nc1nc2cc(C(=O)c3cccs3)ccc2[nH]1` [NOCODAZOLE], the inhibition entry in experiment [5] was “Active”. Further, the Activity_index is given as 14.57 in experiment [6], 28.57 in experiment [7], 57.93 in [8] and 9.83 in experiment [9].

A word on the IC50: it is the concentration that inhibits the measured activity by half. A high value points to lower potency.

The record behind these values is ChEMBL document CHEMBL4152279, “Synthesis, cytotoxic evaluation and target identification of thieno[2,3-d]pyrimidine derivatives with a dithiocarbamate side chain at C2 position” (Eur J Med Chem, 2018).
